Measured values reported in paper PMC11931292 (Drug Design, Development and Therapy, 2025).

Columns and labels:
BCG within RAW264.7 = assay: Intracellular inhibition, CFU assay in infected RAW264.7 cells; type: cell-based; details: 0.047 μg/mL drug, 72 hours, BCG MOI 1
Procedure, shortened: (§1)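 RAW264.7 macrophages were seeded at 1×10⁶ cells/well in 12-well plates and infected at MOI 1, for 24 h with BCG or 4 h with H37Rv. Cells were exposed to 0.047 μg/mL free drug or nanoparticles with equivalent drug for 72 h, washed three times with PBS, and lysed 10 min in PBS with 0.03% SDS. Lysates were serially diluted in 7H9, plated on 7H11, and CFU counted after 21 days at 37°C (three replicates).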

[1] = Organ toxicity: H&E histology and serum biochemistry; type: in vivo, SD rats; details: fourth day after injection
Procedure, shortened: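 On day 4 after injection, animals were euthanised. Heart, kidneys, liver, lungs and spleen were excised, rinsed in saline to remove blood, fixed in 4% paraformaldehyde for 72 h, and stained with hematoxylin and eosin.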

[2] = Pharmacokinetics study, single intravenous injection; type: in vivo, Sprague-Dawley (SD) rats; details: SD rats, single i.v. 10 mg/kg
Procedure, shortened: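 Male SD rats (180–220 g) were randomised to free drug or one of two nanoparticle formulations and anaesthetised with i.p. 2% sodium pentobarbital (3mg/100g). Each got a single i.v. dose of 10 mg/kg drug-equivalent. Blood was drawn by orbital bleeding at set times. Plasma was deproteinised with acetonitrile and centrifuged, and the supernatant was assayed by HPLC (C18, 30°C, 335 nm). Cmax, Tmax, t1/2, MRT and AUC0–∞ were derived.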

In vitro drug release = type: physicochemical; details: within 9 hours
H37Rv within RAW264.7 = assay: Intracellular inhibition, CFU assay in infected RAW264.7 cells; type: cell-based, Mycobacterium tuberculosis; details: 0.047 μg/mL drug, 72 hours, H37Rv MOI 1
Procedure, shortened: as §1

CO[C@H]1/C=C/O[C@@]2(C)Oc3c(C)c(O)c4c(O)c(c(/C=N/N5CCN(C6CCCC6)CC5)c(O)c4c3C2=O)NC(=O)/C(C)=C\C=C\[C@H](C)[C@H](O)[C@@H](C)[C@@H](O)[C@@H](C)[C@H](OC(C)=O)[C@@H]1C [RPT, Rifapentine]
Intracellular antibacterial activity (CFU) (BCG within RAW264.7): exhibited inhibitory effects | H&E histology of heart, spleen, liver, lungs and kidneys [1]: no discernible abnormalities | Time the drug persisted in the system [2]: 2 days | Cumulative release (initial burst release) (In vitro drug release): approximately 90.73% | Intracellular antibacterial activity (CFU) (H37Rv within RAW264.7): exhibited inhibitory effects
